The array DNA melting data of Ke et al. (doi:10.1101/2024.01.08.574731)

Experiments:
[1] = folding enthalpy; higher = less favourable; fluorescence melt of hairpins on a sequencing array, two-state fit; conditions: sodium 0.088 M
Procedure, shortened: (§1)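 With Cy3 and quencher oligos annealed, library hairpins on a sequenced MiSeq flow cell were imaged for Cy3 fluorescence in 50 mM Na-HEPES pH 8.0, 25 mM NaCl, in 2.5 °C steps up to 60 °C. Melting temperature and folding enthalpy were derived from bootstrapped two-state fits of signals normalised to pre-quench Cy3 and to control constructs. Four replicates were combined by inverse variance, with fitted temperatures raised by 9.35 °C to match UV melts.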

[2] = melting temperature; fluorescence melt of hairpins on a sequencing array, two-state fit, raised by 9.35 °C to match UV melts; conditions: sodium 0.088 M
Procedure, shortened: as §1

Sequence	folding enthalpy [1] [kcal/mol]	Tm [2] [°C]
GGGTGTTCGAAAGAACCC (((..(((....))))))	-16.7	52
GGGTTAACGAAAGTTCCC (((..(((....))))))	-21.2	37.4
GGGTTAGAAATAACCC ((((((....))))))	-36.4	53.1
GGGTTAGCGAAAGCTCCC (((..(((....))))))	-23.7	41.8
GGGTTAGGAAACTAACCC (((((((....)))))))	-47.6	61.3
GGGTTAGGAAACTGACTC (.((.((....)).)).)	-12.3	27.7
GGGTTCACGAAAGTGCCC (((..(((....))))))	-19.6	41.2
GGGTTCCGAAAGGATCCC (((.(((....))).)))	-42.1	55.9
GGGTTCGAAAGAACACCC ((((((....)))..)))	-11.8	55.1
GGGTTCGAAAGAACCCCC ((((((....)))..)))	-9.24	68.2
GGGTTCGAAAGAATCCCC ((((((....)))..)))	-15.9	50.6
GGGTTCGAAAGAATGCCC ((((((....)))..)))	-21.1	35.3
GGGTTCGAAAGAATTCCC ((((((....)))..)))	-20.4	33.8
GGGTTCGGAAACGAGTCC ((..(((....)))..))	-25.4	37.7
GGGTTCGGAAACGGATCC ((.(.((....)).).))	-27.2	40.2
GGGTTCTCGAAAGAGCCC (((..(((....))))))	-26.5	48.1
GGGTTGCCGAAAGGCCCC (((..(((....))))))	-14.5	48.4
GGGTTGGGAAACCGACCC ((((.((....)).))))	-45.4	58.4
GGGTTGGGAAACTAACCC (((((.(....).)))))	-40.6	50.6
GGGTTGTCGAAAGACCCC (((..(((....))))))	-20.5	42.7
GGGTTTCGAAAGAAGCCC (((.(((....))).)))	-44.4	57.1
GGGTTTGGAAACGAATCC ((.((.(....).)).))	-25.1	34.6
GGTAAACGAAAGTTACC (((.(((....))))))	-25.6	46

Sequence	folding enthalpy [1] [kcal/mol]	Tm [2] [°C]
GGTAAAGGAAACTTTATC (.(((((....))))).)	-18.7	30.5
GGTAACCGAAAGGTACC (((.(((....))))))	-19.4	51.1
GGTAACGAAAGTTAAACC ((((((....)))..)))	-16.1	32.3
GGTAACGAAAGTTGGACC ((((((....)))..)))	-15.5	26.8
GGTAAGTCGAAAGACACC (((..(((....))))))	-17.9	37.3
GGTAATGGAAACATCACC (((.(((....))).)))	-18.2	30.7
GGTAATGGAAACATTATC (.(((((....))))).)	-26.8	35.7
GGTAATGGAAACGTTACC (((((.(....).)))))	-40.4	45
GGTACAGAAATGTACC ((((((....))))))	-38	53
GGTACAGCGAAAGCTACC (((..(((....))))))	-16.4	38.1
GGTACAGGAAACTGCACC (((.(((....))).)))	-32.5	44.2
GGTACCCCGAAAGGGACC (((..(((....))))))	-19.8	46.7
GGTACCGAAAGGTCACC ((((((....))).)))	-17.7	46.8
GGTACCGAAAGGTCCACC ((((((....)))..)))	-13.3	41.3
GGTACCGAAAGGTCGACC ((((((....)))..)))	-13.6	36.5
GGTACCGAAAGGTCTACC ((((((....)))..)))	-15	33.9
GGTACCGAAAGGTGACC ((((((....))).)))	-21.5	48.4
GGTACCGAAAGGTGGACC ((((((....)))..)))	-17	37.8
GGTACCGGAAACGGTACC (((((((....)))))))	-30.5	69
GGTACGCCGAAAGGCACC (((..(((....))))))	-8.21	32
GGTACGCGAAAGCGCACC (((.(((....))).)))	-28.6	57.6
GGTACGGAAACGTACC ((((((....))))))	-37.8	65.8
GGTACGTCGAAAGACACC (((..(((....))))))	-9.89	33.3

Sequence	folding enthalpy [1] [kcal/mol]	Tm [2] [°C]
GGTACTCCGAAAGGAACC (((..(((....))))))	-9.52	25.4
GGTACTGCGAAAGCAACC (((..(((....))))))	-9.7	28.8
GGTACTGGAAACAGTACC (((((((....)))))))	-50.7	61.5
GGTACTGGAAACAGTGTC (..((((....))))..)	-13.9	28.9
GGTAGACCGAAAGGTACC (((..(((....))))))	-19.8	38
GGTAGACGAAAGTCCACC (((.(((....))).)))	-23.8	46.3
GGTAGAGAAATCTACC ((((((....))))))	-25.2	49.2
GGTAGAGCGAAAGCTACC (((..(((....))))))	-17.3	45.5
GGTAGCACGAAAGTGACC (((..(((....))))))	-13.9	32.2
GGTAGCCGAAAGGCAACC (((.(((....))).)))	-23.8	57.9
GGTAGCGAAAGCTATACC ((((((....)))..)))	-15.5	44
GGTAGCGAAAGCTCCACC ((((((....)))..)))	-13.2	38.8
GGTAGCGAAAGCTGAACC ((((((....)))..)))	-17.6	38.2
GGTAGCGAAAGCTTACC ((((((....))).)))	-20.9	51.6
GGTAGCGGAAACACTACC (((((.(....).)))))	-30.9	44.8
GGTAGCGGAAACGCCACC (((.(((....))).)))	-24.8	48.3
GGTAGCGGAAACGCTATC (.(((((....))))).)	-29.2	51.8
GGTAGCGGAAACGTTACC ((((.((....)).))))	-32.4	50.4
GGTAGGCCGAAAGGCACC (((..(((....))))))	-12	41.9
GGTAGGGGAAACCCCACC (((.(((....))).)))	-23.7	46.2
GGTAGGGGAAACCTTACC ((((.((....)).))))	-30.5	44.1
GGTAGGGGAAACTCTACC (((((.(....).)))))	-37.4	46
GGTAGTGAAAACTACC ((((((....))))))	-33.4	58.5

Sequence	folding enthalpy [1] [kcal/mol]	Tm [2] [°C]
GGTAGTGGAAACACCACC (((.(((....))).)))	-20.8	40
GGTAGTGGAAACGTTACC ((((..(....)..))))	-17.1	34.5
GGTATACGAAAGTAAACC (((.(((....))).)))	-28.4	43.6
GGTATCACGAAAGTGACC (((..(((....))))))	-9.93	30
GGTATCCCGAAAGGGACC (((..(((....))))))	-9.73	34.8
GGTATCCGAAAGGACACC (((.(((....))).)))	-25.2	47.5
GGTATCGAAAGATCACC ((((((....))).)))	-21.9	35
GGTATCGCGAAAGCGACC (((..(((....))))))	-9.09	31.7
GGTATCGGAAACAATACC (((((.(....).)))))	-34.9	31.6
GGTATCGGAAACGACACC (((.(((....))).)))	-30.7	43.4
GGTATGAAAATACC (((((....)))))	-20.9	47.5
GGTATGCGAAAGCAAACC (((.(((....))).)))	-30.2	53
GGTATGGGAAACCGTACC ((((.((....)).))))	-38.5	50.5
GGTATTACGAAAGTAACC (((..(((....))))))	-13.4	27.5
GGTATTCCGAAAGGAACC (((..(((....))))))	-12.8	29.4
GGTATTGGAAACAATGCC ((.((((....)))).))	-37.1	47.7
GGTATTGGAAACAGTACC ((((.((....)).))))	-32.2	39.6
GGTCAACCGAAAGGTACC (((..(((....))))))	-15.9	35.1
GGTCAACGAAAGTTACC (((.(((....))))))	-20.6	38.2
GGTCACCCGAAAGGGACC (((..(((....))))))	-17.7	48.6
GGTCACGAAAGTGCGACC ((((((....)))..)))	-17.7	40.8
GGTCACGAAAGTGTTACC ((((((....)))..)))	-17.1	38.2
